The species named for data set [1] is Mus musculus. Briefly: Inhibition of TLR4/IL-1R in BALB/c mouse BMDM assessed as downregulation of LPS-stimulated MyD88 protein expression at 1 ug/mL after 20 hrs by Western blotting analysis relative to control. The procedure, abridged:
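Bone marrow macrophages were treated 20 h with medium, compound (1 or 5 μg/mL) or LPS (100 ng/mL) and lysed in modified RIPA buffer. Protein (30 μg) was separated on Bis-Tris gels, and MyD88 and GAPDH were detected by Western blot with ECL. Densitometric MyD88:GAPDH ratio was normalized to the RPMI value, from six analyses.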
(In general: Immunoblotting shows a protein as a band on a membrane.)

In data set [2] the target is T1, Toll-like receptor 4 (Mus musculus) (UniProt Q9QUK6).
T1 sequence (whole entry): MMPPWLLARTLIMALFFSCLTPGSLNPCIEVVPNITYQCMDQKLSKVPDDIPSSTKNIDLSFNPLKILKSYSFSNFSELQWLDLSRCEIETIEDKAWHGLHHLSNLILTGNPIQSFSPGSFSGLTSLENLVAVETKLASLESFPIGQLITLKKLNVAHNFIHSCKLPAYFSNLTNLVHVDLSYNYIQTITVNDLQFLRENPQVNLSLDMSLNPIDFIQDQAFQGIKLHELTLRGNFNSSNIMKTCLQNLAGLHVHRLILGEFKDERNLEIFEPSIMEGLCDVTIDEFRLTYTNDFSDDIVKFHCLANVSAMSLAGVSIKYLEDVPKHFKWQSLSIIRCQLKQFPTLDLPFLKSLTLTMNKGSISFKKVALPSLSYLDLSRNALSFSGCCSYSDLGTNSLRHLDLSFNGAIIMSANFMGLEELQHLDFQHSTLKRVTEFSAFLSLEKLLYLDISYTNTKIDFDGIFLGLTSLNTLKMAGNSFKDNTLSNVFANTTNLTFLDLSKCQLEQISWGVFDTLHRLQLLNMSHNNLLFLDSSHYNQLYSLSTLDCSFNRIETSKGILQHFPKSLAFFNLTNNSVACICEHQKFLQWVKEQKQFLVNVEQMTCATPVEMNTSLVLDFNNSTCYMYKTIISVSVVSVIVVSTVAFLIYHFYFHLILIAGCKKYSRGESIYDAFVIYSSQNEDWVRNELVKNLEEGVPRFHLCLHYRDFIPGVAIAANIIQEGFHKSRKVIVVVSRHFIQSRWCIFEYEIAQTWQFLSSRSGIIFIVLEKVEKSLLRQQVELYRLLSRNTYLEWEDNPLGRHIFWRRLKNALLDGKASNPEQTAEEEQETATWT
Briefly: Inhibition of TLR4 in ovalbumin pulsed BALB/c mouse BMDC co-cultured with DO-11.10 CD4+ T cells assessed as reduction of LPS-induced IL-17 production at 5 ug/mL after 3 days by ELISA. The format is cell-based. The settings on record: T-cell. The procedure, abridged: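 BALB/c bone marrow DCs ± compound (5 μg/mL) were treated ± S. minnesota LPS and pulsed with OVA peptide (0–300 nM). They were cocultured 3 days with naive CD4+CD62L+ DO.11.10 T cells, and IL-17A was measured by ELISA. Values are mean ± SD of duplicates from two experiments.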
Background: In an ELISA, binding on a coated surface is turned into a signal by an enzyme label.

Data set [3] addresses T1, Toll-like receptor 4 (Mus musculus). Briefly: Inhibition of TLR4 in C57BL/6 mouse BMDC assessed as reduction of LPS-induced TNF-alpha production at 5 ug/mL preincubated for 2 hrs prior to LPS challenge measured after 24 hrs by ELISA. The procedure, abridged:
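C57BL/6 bone marrow DCs were generated in complete RPMI with 10 ng/mL GM-CSF. They were preincubated ± compound at 5 μg/mL for 2 h, then stimulated with LPS for 24 h. TNF-α, IL-6 and IL-23 in conditioned medium were measured by ELISA. Values are means of triplicates ± SEM pooled from 4 experiments.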

The subject of data set [4] is Mus musculus. Briefly: Antiinflammatory activity in DBA/1 mouse assessed as reduction in number of PMA/ionomycin-stimulated gammadelta+ T cells expressing IL-17 at 50 ug/kg, sc administered 2 days prior to collagen challenge continued till day 21 post collagen challenge by flow cytometric analysis relative to control. The format is functional, organism-based. As to conditions: T-cell. The method in brief:
(§1)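 CIA mice given test agent (1 μg/dose) or PBS subcutaneously on days −2, 0 and 21. Draining lymph node cells (10^6/mL) in complete RPMI were stimulated ± 50 ng/mL PMA plus 500 ng/mL ionomycin, with 10 μg/mL brefeldin A for 5 h at 37 °C. Cells were surface-stained for CD4, CD8 and γδ, fixed and permeabilized, then stained for intracellular IFNγ and IL-17A. Gating used isotype controls. Cell numbers per individual mouse; naive n = 7, treated groups n = 13.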
For orientation: In flow cytometry, cells or beads pass a laser one at a time.

Data set [5] deals with Mus musculus. Briefly: Antiinflammatory activity in DBA/1 mouse collagen-induced arthritis model assessed as reduction in number of PMA/ionomycin-stimulated CD4+ T cells expressing IFNgamma at 50 ug/kg, sc administered 2 days prior to collagen challenge continued till day 21 post collagen challenge by flow cytometric analysis relative to control. Format: functional, organism-based. As to conditions: T-cell. The procedure, abridged:
as §1

Data set [6] has as its system Mus musculus. Briefly: Antiinflammatory activity in DBA/1 mouse collagen-induced arthritis model assessed as reduction in number of gammadelta+ T cells at 50 ug/kg, sc administered 2 days prior to collagen challenge continued till day 21 post collagen challenge. The settings on record: T-cell. Format: functional, organism-based. The method in brief: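 Dosing was 1 μg/dose or PBS given subcutaneously on days −2, 0 and 21 of CIA. Total, CD4+, CD8+ and γδ T cell numbers in draining lymph nodes were counted by flow cytometry for each mouse. Naive mice not exposed to collagen served as a further control (naive n = 7; PBS and treated n = 13).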

Data set [7] deals with Mus musculus. Briefly: Antiinflammatory activity in DBA/1 mouse collagen-induced arthritis model assessed as reduction of disease incidence at 50 ug/kg, sc administered 2 days prior to collagen challenge continued till day 21 post collagen challenge. Format: functional, organism-based. The method in brief:
(§2)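 Collagen-induced arthritis mice were dosed subcutaneously (1 μg/dose) or given PBS on days −2, 0 and 21. Arthritis was scored clinically and hind paw width measured. Incidence was the % of mice with severity score ≥2 (cumulative) or ≥4 (high score). Results are mean ± SEM. Scores n = 13 per group, pooled from two experiments; paw width n = 7, from a single experiment.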

The subject of data set [8] is Mus musculus. Description: Antiinflammatory activity in DBA/1 mouse collagen-induced arthritis model assessed as reduction of disease scores at 50 ug/kg, sc administered 2 days prior to collagen challenge continued till day 21 post collagen challenge. The format is functional, organism-based. The method in brief: as §2
The nature of data set [9]: Cytotoxicity against BLP-stimulated BALB/c mouse BMDM assessed as loss of cell viability at 5 ug/mL preincubated for 18 hrs followed by BLP challenge measured after 24 hrs by 7-AAD staining-based flow cytometric analysis. The method in brief:
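BALB/c bone marrow macrophages (2 × 10^5/well) were rested 24 h in complete RPMI, then given 5 μg/mL compound for 18 h. Cells were stained with 7-AAD for 10 min on ice and the dead fraction read by flow cytometry. One experiment is representative of two.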

The target in data set [10] is T1, Toll-like receptor 4 (Mus musculus). Description: Inhibition of TLR4 in BALB/c mouse BMDM assessed as reduction of LPS-stimulated IL-6 production at 0.2 ug/ml preincubated for 18 hrs followed by LPS challenge measured after 24 hrs by ELISA.

For one compound, fold change (FC), inhibition and Activity results are on record in ChEMBL document CHEMBL3108700, “Designing anti-inflammatory drugs from parasitic worms: a synthetic small molecule analogue of the Acanthocheilonema viteae product ES-62 prevents development of collagen-induced arthritis” (J Med Chem, 2013).

Molecules are shown by their SMILES. Calls of active or inactive are those of the source. No cut-off for these calls is given here.

As to `CN(C)CCS(=O)(=O)Cc1ccc(Br)cc1`, the fold change (FC) in the data set listed under Mus musculus [1] was 1.09. Besides, the inhibition entry in [2] and in [3] was “Active” throughout. In addition, the result in the data set with Mus musculus [4], in the data set with Mus musculus [5], in the data set on Mus musculus [6], with Mus musculus [7] and with Mus musculus [8] was Active. Further, in [9], the Activity entry is given as “Non-toxic”. Besides, the inhibition result in [10] was “inactive”.
